{"source": "PubChem BioAssay AID686992", "about": "(Broad Institute, 2013)", "note": "Screen size: about 260,000 compounds; about 960 (0.37%) were called active. The sample holds actives, similar compounds and a random draw of the others, so the mix is not that of the screen.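 The calls were made as follows: active = mean E-selectin-positive cell signal at least 10% of the positive control, reached in at least 60% of replicates, without over 20% cell loss; inconclusive = no rule given, readout overlaps actives, possibly toxicity-flagged; inactive = the rest, including those meeting only one limit.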", "data": [{"molecular_target": "E-selectin (Homo sapiens) (UniProt P16581)", "sequence (P16581 whole entry, looked up)": "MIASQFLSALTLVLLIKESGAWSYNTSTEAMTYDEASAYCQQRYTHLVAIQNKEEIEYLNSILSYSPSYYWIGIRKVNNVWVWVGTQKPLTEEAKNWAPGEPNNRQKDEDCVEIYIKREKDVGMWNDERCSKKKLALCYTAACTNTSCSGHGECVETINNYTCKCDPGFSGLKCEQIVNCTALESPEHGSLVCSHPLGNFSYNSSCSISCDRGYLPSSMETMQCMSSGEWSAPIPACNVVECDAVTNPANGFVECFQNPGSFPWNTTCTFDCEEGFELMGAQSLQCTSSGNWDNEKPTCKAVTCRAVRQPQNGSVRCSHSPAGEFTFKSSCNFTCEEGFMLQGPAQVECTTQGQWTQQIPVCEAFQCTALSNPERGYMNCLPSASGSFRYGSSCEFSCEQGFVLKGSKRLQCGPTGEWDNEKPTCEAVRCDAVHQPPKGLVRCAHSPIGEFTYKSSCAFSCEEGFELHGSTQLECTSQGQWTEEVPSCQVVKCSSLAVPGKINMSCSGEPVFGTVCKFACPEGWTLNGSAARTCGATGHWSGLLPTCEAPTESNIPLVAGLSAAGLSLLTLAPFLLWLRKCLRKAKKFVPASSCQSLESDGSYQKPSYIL", "test": "inducers of endothelial E-selectin expression – imaging, HUVEC, immunofluorescence imaging, single point, primary screen (AID 686992);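 also: signal is the percent of cells scored E-selectin positive by PE staining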", "conditions": "at 7.58 µM, stronger effect = higher value, normalized: neutral wells 0, TNF-alpha wells 100", "in_short": "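assay system = HUVEC, human umbilical vein endothelial cells | input = 3,000 HUVEC seeded per well | medium = EGM-2 growth medium on 0.1% gelatin-coated wells | dosing = one compound dose added by pin transfer | signal = immunofluorescence imaging | read-out basis = % PE-positive cells | control set = TNF-alpha, DMSO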", "values": [{"smiles": "C[C@@H]1CN([C@@H](C)CO)C(=O)c2cc(-c3ccccc3F)cnc2O[C@@H]1CN(C)Cc1cccc(F)c1", "activation": "-0.0955% (inactive)"}, {"smiles": "CC(C)NC(=O)N(C)C[C@@H]1Oc2c(NC(=O)c3cnccn3)cccc2C(=O)N([C@@H](C)CO)C[C@@H]1C", "activation": "88.4% (active)"}, {"smiles": "COc1ccc(S(=O)(=O)NCCOc2ccccc2)cc1F", "activation": "-0.118% (inactive)"}, {"smiles": "C[C@H]1CN([C@@H](C)CO)C(=O)Cc2cc(NC(=O)Cc3cn(C)c4ccccc34)ccc2O[C@@H]1CN(C)Cc1ccccc1", "activation": "0.509% (inactive)"}, {"smiles": "Cc1ccc(S(=O)(=O)N(C)C[C@@H]2Oc3c(NC(=O)Nc4ccccc4)cccc3C(=O)N([C@H](C)CO)C[C@H]2C)cc1", "activation": "0.069% (inactive)"}, {"smiles": "C[C@H](CO)N1C[C@H](C)[C@H](CN(C)C(=O)Nc2ccc(F)cc2)Oc2c(NC(=O)c3cnccn3)cccc2C1=O", "activation": "0.893% (inactive)"}, {"smiles": "O=C(O)C1CCC(CNS(=O)(=O)c2ccc(Br)cc2)CC1", "note": "(stereo not drawn)", "activation": "-0.071% (inactive)"}, {"smiles": "C[C@@H]1CN([C@H](C)CO)C(=O)c2c(c3ccccc3n2C)-c2ccccc2CO[C@@H]1CN(C)Cc1ccccc1C(F)(F)F", "activation": "30.5% (active)"}, {"smiles": "Cc1cnc(CN(C)C(=O)CC2C(=O)NCCN2Cc2cccc(F)c2F)[nH]1", "note": "(stereo not drawn)", "activation": "-0.473% (inactive)"}, {"smiles": "COc1ccc(C2=NN(C(=O)c3ccccc3C(=O)O)C(c3ccccc3O)C2)cc1", "note": "(stereo not drawn)", "activation": "55.5% (active)"}, {"smiles": "COC(=O)C[C@@H]1CC[C@@H]2[C@@H](COc3ccc(NC(=O)C4CCOCC4)cc3C(=O)N2C)O1", "activation": "0.061% (inactive)"}, {"smiles": "CN1C(=O)c2cc(NC(=O)C3CCC3)ccc2OC[C@@H]2O[C@@H](CC(=O)NCc3ccccc3F)CC[C@@H]21", "activation": "-0.028% (inactive)"}, {"smiles": "CCCCNC(=O)c1ccccc1NC(=O)C1=C(C)OCCS1", "activation": "0.108% (inactive)"}, {"smiles": "CN(Cc1cccc2ncccc12)C(=O)CC1C(=O)NCCN1Cc1ccc(F)cc1", "note": "(stereo not drawn)", "activation": "365% (active)"}, {"smiles": "CCC(=O)Nc1ccc2c(c1)C(=O)N(C)[C@@H]1CC[C@@H](CC(=O)NCCN3CCCCC3)O[C@@H]1CO2", "activation": "-0.0795% (inactive)"}, {"smiles": "CCOC(=O)C1CCN(C(=O)c2ccc3c(=O)n4nc(Nc5ccccc5CC)sc4nc3c2)CC1", "activation": "-0.0345% (inactive)"}, {"smiles": "O=C(c1cccnc1)N1C[C@@H]2[C@H](c3ccccc31)[C@@H](CO)N2C(=O)Nc1ccc(F)cc1", "activation": "0.778% (inactive)"}, {"smiles": "COc1ccc(S(=O)(=O)N(C)C[C@H]2Oc3ccc(NC(=O)Nc4c(C)noc4C)cc3C(=O)N([C@@H](C)CO)C[C@@H]2C)cc1", "activation": "43.2% (active)"}, {"smiles": "COCCCNC(=O)C1CCC(CNS(=O)(=O)c2ccc(OC)cc2)CC1", "note": "(stereo not drawn)", "activation": "-0.0375% (inactive)"}, {"smiles": "C[C@H]1CN([C@@H](C)CO)C(=O)Cc2cc(NC(=O)Cc3cn(C)c4ccccc34)ccc2O[C@@H]1CN(C)Cc1ccc(C(F)(F)F)cc1", "activation": "12.9% (inactive)"}, {"smiles": "C[C@H]1CN([C@@H](C)CO)C(=O)c2cccc(NS(=O)(=O)c3cn(C)cn3)c2O[C@H]1CN(C)C(=O)Nc1ccc2c(c1)OCO2", "activation": "-9.5% (inactive)"}, {"smiles": "CCNS(=O)(=O)c1ccc(CCC(=O)N2CCN(c3cc(Cl)ccc3C)CC2)cc1", "activation": "-0.168% (inactive)"}, {"smiles": "Nc1nc2c(ncn2[C@@H]2O[C@H](C(=O)N[C@@H](Cc3ccccc3)C(=O)NCc3ccccc3)[C@@H](O)[C@H]2O)c(=O)[nH]1", "activation": "-0.0025% (inactive)"}, {"smiles": "COc1ccc2c3c(n(C)c2c1)[C@@H](CO)N(Cc1ccccc1OC)CC31CN(CC2CCOCC2)C1", "activation": "-0.609% (inactive)"}, {"smiles": "Cc1nc(-c2ccc(F)cc2)c(CC(=O)Nc2cc(S(=O)(=O)N3CCCCC3)ccc2C)s1", "activation": "-1.09% (inactive)"}, {"smiles": "C[C@H]1CN([C@@H](C)CO)C(=O)c2cccc(NS(=O)(=O)c3cn(C)cn3)c2O[C@@H]1CN(C)C(=O)Nc1ccc(F)cc1", "activation": "46.9% (active)"}, {"smiles": "COC(=O)C(C)NC(=O)COc1ccc2ccccc2c1", "note": "(stereo not drawn)", "activation": "0.228% (inactive)"}, {"smiles": "COc1cccc(-c2cc3nc(NCCOc4ccccc4Cl)n(C)c(=O)c3s2)c1", "activation": "-0.11% (inactive)"}, {"smiles": "CC1COc2ccccc2N1S(=O)(=O)c1ccccc1", "note": "(stereo not drawn)", "activation": "0.485% (inactive)"}, {"smiles": "CC1=C(C(=O)N2CCOCC2)CC(CC(=O)NCc2ccco2)C(=O)N1Cc1ccc(F)cc1", "note": "(stereo not drawn)", "activation": "8.96% (inactive)"}, {"smiles": "COc1ccc(S(=O)(=O)N(C)C[C@H]2Oc3ccc(NC(=O)Nc4c(C)noc4C)cc3C(=O)N([C@H](C)CO)C[C@H]2C)cc1", "activation": "45.3% (active)"}, {"smiles": "COc1ccc(-c2nn(-c3ccccc3)cc2/C=N/Nc2ccccn2)cc1OC", "activation": "-1.26% (inactive)"}, {"smiles": "C[C@H]1CN([C@@H](C)CO)C(=O)c2cccc(NC(=O)c3cnccn3)c2O[C@H]1CN(C)C(=O)Nc1ccccc1", "activation": "0.886% (inactive)"}, {"smiles": "Cc1c(CC(=O)NCC(=O)NCC(=O)O)c(=O)oc2cc3oc4c(c3cc12)CCCC4", "activation": "44.8% (active)"}, {"smiles": "COC(=O)c1ccc2nc(-c3ccc(Cl)cc3)c(Cc3cccc(F)c3)n2c1", "activation": "-0.152% (inactive)"}, {"smiles": "C[C@@H]1CN([C@H](C)CO)C(=O)c2cc(NC(=O)Nc3ccc4c(c3)OCO4)ccc2O[C@@H]1CN(C)Cc1ccc(C(F)(F)F)cc1", "activation": "0.0795% (inactive)"}, {"smiles": "O=C1[C@@H](c2ccccc2)[C@@H](c2ccccc2)N1c1ccccc1", "activation": "-0.064% (inactive)"}, {"smiles": "C[C@H]1CN([C@@H](C)CO)C(=O)Cc2cc(NC(=O)C3CC3)ccc2O[C@@H]1CN(C)S(=O)(=O)c1cccs1", "activation": "55.7% (active)"}, {"smiles": "CCOC(=O)C1C(C)C(C(C)(C)C)N(S(=O)(=O)c2ccc(C)cc2)C1c1ccccc1", "note": "(stereo not drawn)", "activation": "-0.306% (inactive)"}, {"smiles": "COc1ccc2c3c([nH]c2c1)[C@@H](CO)N(C)CC31CCN(S(=O)(=O)c2ccc(C)cc2)CC1", "activation": "-0.271% (inactive)"}, {"smiles": "COc1cccc2cc(S(=O)(=O)c3ccc(C)cc3)/c(=N/NS(=O)(=O)c3ccc(C)cc3)oc12", "activation": "0.616% (inactive)"}, {"smiles": "C[C@@H]1CCCCO[C@@H](CN(C)C(=O)CCCN(C)C)[C@H](C)CN([C@@H](C)CO)C(=O)c2cc(NC(=O)Nc3ccccc3)ccc2O1", "activation": "-0.0275% (inactive)"}, {"smiles": "COc1ccc(NC(=O)N(C)C[C@@H]2Oc3c(NS(=O)(=O)c4cn(C)cn4)cccc3C(=O)N([C@H](C)CO)C[C@@H]2C)cc1", "activation": "-11.1% (inactive)"}]}]}
